pEC50: −log10 of the molar value. In brackets after ≈: the same amount, converted by molar mass.
Tests used:
[1] = Solubility of the compound in pH 7.4 PBS buffer at 300 uM after 24 hrs by HPLC-ESI-MS analysis; assay type: physicochemical
Summary of the method: (§1)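 Dried 1 mM stock (300 µL) was redissolved in 1 mL PBS pH 7.4 or acid solution pH 1.0 (nominal about 300 µM). Stirred 24 h at r.t., centrifuged, diluted 1:100 or 1:10, then quantified by HPLC-ESI-MS/MS in MRM mode against a 6-point calibration (0.01–10 µM).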

[2] = Solubility of the compound in pH 1 HCl solution at 300 uM after 24 hrs by HPLC-ESI-MS analysis; assay type: physicochemical; summary of the method: as §1
[3] = Octanol-HCl distribution coefficient, log P of the compound at pH 1 at 1 uM after 24 hrs by shake flask method; assay type: physicochemical
Summary of the method: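 Shake-flask method, 1 µM bile acid in mutually pre-saturated 1-octanol/DPBS pH 7.4 or 1-octanol/HCl pH 1.0 (50:50). Equilibrated 24 h with stirring at r.t., then centrifuged. Aqueous-phase concentration before and after partition measured by HPLC-ESI-MS/MS.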

[4] = target: albumin (Bos taurus, UniProt P02769); assay: Binding affinity to bovine serum albumin at 10 uM after 24 hrs by equilibrium dialysis method; assay type: ADME; conditions: cattle, read-out: PB (converted)
Sequence of albumin (P02769 whole entry, the tested form may be a part): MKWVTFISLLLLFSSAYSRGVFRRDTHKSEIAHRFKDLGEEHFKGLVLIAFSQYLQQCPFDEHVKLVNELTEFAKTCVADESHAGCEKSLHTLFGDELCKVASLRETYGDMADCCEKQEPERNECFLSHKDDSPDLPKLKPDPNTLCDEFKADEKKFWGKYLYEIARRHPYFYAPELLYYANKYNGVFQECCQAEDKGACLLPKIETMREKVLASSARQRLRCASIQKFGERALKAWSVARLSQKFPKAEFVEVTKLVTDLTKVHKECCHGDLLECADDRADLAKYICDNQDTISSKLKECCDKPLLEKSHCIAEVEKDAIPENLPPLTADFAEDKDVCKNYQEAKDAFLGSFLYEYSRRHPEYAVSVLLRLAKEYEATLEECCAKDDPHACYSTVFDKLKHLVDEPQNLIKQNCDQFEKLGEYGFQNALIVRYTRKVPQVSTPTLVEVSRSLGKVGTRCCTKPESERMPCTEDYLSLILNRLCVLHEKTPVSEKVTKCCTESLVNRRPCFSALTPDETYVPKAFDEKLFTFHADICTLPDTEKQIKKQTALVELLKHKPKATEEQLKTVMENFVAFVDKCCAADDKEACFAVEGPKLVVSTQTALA

[5] = target: T1, Bile acid receptor (Homo sapiens, UniProt Q96RI1); assay: Agonist activity at GST-tagged FXR-LBD (unknown origin) assessed as biotin-labeled SRC-1 recruitment after 30 mins by Alpha Screen assay
T1 sequence (Q96RI1 whole entry): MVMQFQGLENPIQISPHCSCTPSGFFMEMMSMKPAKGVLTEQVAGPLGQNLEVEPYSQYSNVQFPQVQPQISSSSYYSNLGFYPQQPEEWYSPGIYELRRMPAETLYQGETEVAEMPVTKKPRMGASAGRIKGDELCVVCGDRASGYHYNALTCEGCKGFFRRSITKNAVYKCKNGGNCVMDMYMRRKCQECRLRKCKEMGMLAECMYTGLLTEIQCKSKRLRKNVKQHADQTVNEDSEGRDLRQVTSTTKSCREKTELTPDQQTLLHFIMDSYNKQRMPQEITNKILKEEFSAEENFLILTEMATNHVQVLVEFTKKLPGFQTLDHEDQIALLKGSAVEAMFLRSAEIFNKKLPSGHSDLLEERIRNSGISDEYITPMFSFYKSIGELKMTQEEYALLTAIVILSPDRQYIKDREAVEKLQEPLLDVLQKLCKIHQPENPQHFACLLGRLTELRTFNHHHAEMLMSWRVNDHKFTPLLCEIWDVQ

[6] = target: T2, Bile acid receptor (Homo sapiens) (UniProt Q96RI1); assay: Agonist activity at GST-tagged FXR-LBD (unknown origin) assessed as biotin-labeled SRC-1 recruitment after 30 mins by Alpha Screen assay relative to CDCA
T2 sequence (whole entry): T1 sequence (Q96RI1 whole entry)
Summary of the method: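 GST-FXR-LBD (10 nM) with biotinylated SRC-1 peptide (30 nM), anti-GST acceptor and streptavidin donor beads; buffer 50 mM Tris pH 7.4, 50 mM KCl, 0.1% BSA, 1 mM DTT. Compound in DMSO, 30 min r.t., then beads 4 h dark r.t.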

pEC50 [5]	Efficacy [6]	Compound	solubility at 24 h, 300 µM [1]	solubility at 24 h, 300 µM [2]	logD at 24 h, 1 µM [3]	fraction unbound at 24 h, 10 µM [4]
		C[C@H](CCC(=O)O)[C@H]1CC[C@H]2[C@@H]3[C@H](O)C[C@@H]4C[C@H](O)CC[C@]4(C)[C@H]3CC[C@]12C [CHENODIOL]	282 µM (≈ 111 µg/mL)	33 µM (≈ 13 µg/mL)	2.5	0.015
4.35	7%	C[C@H](CCC(=O)O)[C@H]1CC[C@H]2[C@@H]3CC[C@@H]4C[C@H](O)CC[C@]4(C)[C@H]3C[C@H](O)[C@]12C [DEOXYCHOLIC ACID]				

Source: ChEMBL document CHEMBL4145453, “Synthesis, physicochemical properties, and biological activity of bile acids 3-glucuronides: Novel insights into bile acid signalling and detoxification” (Eur J Med Chem, 2018)
